Published values pooled from the literature.
Each line is one published result; the experiments were not run side by side. Converted amounts (≈) assume the structure as drawn.
Organism: Enterococcus faecalis

O=C(O)CN(CCN(CC(=O)O)CC(=O)O)CC(=O)O — MBC (microbial killing; OG1RF): 500 µM (≈ 146 µg/mL)
CSc1ccc(-c2nc3ccc(C)cc3n2Cc2ccccc2)cc1 — MIC (microbial growth, broth dilution; ATCC29212): 128 µg/mL (≈ 372 µM)
CC1(C)S[C@@H]2[C@H](NC(=O)[C@H](N)c3ccccc3)C(=O)N2[C@H]1C(=O)O — inhibition (microbial growth, agar dilution; ATCC29212; 26.93 µM): 100%
Cc1cc(C)n(C(=O)c2ccc(-n3c(C)ccc3C)cc2)n1 — MIC (microbial growth, broth dilution; ATCC14506; 18 h): 125 µg/mL (≈ 426 µM)
Clc1ccc(-c2nc3ccccc3[nH]2)c(Cl)c1 — MIC (microbial growth, broth dilution; ATCC29212): 64 µg/mL (≈ 243 µM)
Cc1ccc(C)n1-c1ccc(-c2nnc(-c3c(Cl)cccc3Cl)[nH]2)cc1 — MIC (microbial growth, broth dilution; ATCC14506; 18 h): 8 µg/mL (≈ 20.9 µM)
CN[C@H](CC(C)C)C(=O)N[C@H]1C(=O)N[C@@H](CC(N)=O)C(=O)N[C@H]2C(=O)N[C@H]3C(=O)N[C@H](C(=O)N[C@H](C(=O)O)c4cc(O)cc(O)c4-c4cc3ccc4O)[C@H](O)c3ccc(c(Cl)c3)Oc3cc2cc(c3O[C@@H]2O[C@H](CO)[C@@H](O)[C@H](O)[C@H]2O[C@H]2C[C@](C)(N)[C@H](O)[C@H](C)O2)Oc2ccc(cc2Cl)[C@H]1O — MBC (microbial killing, broth dilution; NCTC12697): 16 µM (≈ 23.2 µg/mL)
COc1cccc(-c2nc3ccc(C)cc3[nH]2)c1 — MIC (microbial growth, broth dilution; ATCC29212): 128 µg/mL (≈ 537 µM)
c1ccc(CN(CCN(Cc2ccccn2)Cc2ccccn2)Cc2ccccn2)nc1 — MBC (microbial killing; OG1RF): > 2000 µM
CCn1cc(C(=O)O)c(=O)c2cc(F)c(N3CCNCC3)cc21 — MBC (microbial killing, broth dilution; NCTC12697): 4 µM (≈ 1.28 µg/mL)
